Consider 16 compounds from PubChem BioAssay.

The nature of assay [1]: Her2 expression decrease, cell viability multiplex – SKBR3 breast tumor cells, AlphaScreen, ATP viability, primary screen (AID 461;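 active = Her2 level under about 52% in both replicate screens, with viability over 70% of control, limit read from the data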;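 for Her2 level: lower value means less Her2 protein in the cells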;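 for viability: percent of carrier control wells set as 100% viability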). The following applies: SKBR3 Her2 protein level, 18-24 h, measured here: SKBR3 viability, ATP luminescence, at 10 µM. (In Alpha technology, singlet oxygen from a donor bead excites a nearby acceptor bead.)
Assay [2] concerns the target Receptor tyrosine-protein kinase erbB-2 (Homo sapiens) (UniProt P04626). Described as above. Particulars: 18-24 h, at 10 µM, stronger effect = lower value.
Assay [3] can be described thus: reduced viability of SK-BR-3 breast cancer cells – cell-based, 24 h, human, pilot screen (AID 572;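 active = viability at or below 10% of carrier control in both of two separate runs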;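 note: compound exposure lasted between 18 and 24 h rather than exactly 24 h; 100% = carrier-treated control wells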). Particulars: SK-BR-3 viability, CellTiter-Glo luminescence, at 10 µM, stronger effect = lower value.
Assay [4] can be described thus: HUVEC growth inhibition – cell-based, human, primary screen (AID 575;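 active = viability at or below 30% in both replicate assays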;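 note: 100% = median of untreated cell wells with 0.1% DMSO on each plate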). The following applies: HUVEC proliferation, CellTiter-Glo luminescence, 72 h; at 10 µM; stronger effect = lower value. In outline:
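material = primary HUVEC, no more than 12 passages | input = 1250 cells per well | controls = vehicle and MePR control wells | measured by = CTG luminescence | times = 72 h compound incubation | format = collagen-coated 384-well format | read-out = % viability vs DMSO wells | doses = single 10 µM dose, 0.1% DMSO, from 5x medium stock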

Assay [5] is described as follows: H69AR cell proliferation blockers – human, duplicate replicates, primary screen (AID 580;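 active = viability at or under a set limit in both replicates, limit being median viability minus 3 SD, cut at about 48% in these data, passing the limit was not always enough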;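 note: 100% = mean luminescence of untreated wells and 0% = no signal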). Particulars: H69AR lung tumor cells viability, ATP luminescence, 72 h; at 10 µM; stronger effect = lower value.
Assay [6] is described as follows: MRP1 drug-resistance reversers in H69AR cells – cell-based, doxorubicin co-treatment, pilot screen (AID 601;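 active = viability loss from added drug above about 55%, and viability with drug at most 40%, in both replicates, limit read from the data, passing the limit was not always enough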). Particulars: CellTiter-Glo, 72 h, at 10 µM; for differential viability (reversal): stronger effect = higher value. (ATP-based viability assays read luminescence as a measure of living cells.)
Assay [7] in a line: yeast transport mutant growth inhibition pilot in 384-well plates, post-Golgi transport modulator project (AID 636; in the data active = inhibition above about 31%). Particulars: absorbance 615 nm, about 18 h, stronger effect = higher value.
Assay [8] in a line: growth suppression of yeast trafficking mutant, preliminary HTS, modulators of trafficking downstream of Golgi apparatus project, 1536-format plate, OD 615 nm (AID 637). The following applies: yeast transport mutant growth, absorbance 615 nm, 18 h; stronger effect = higher value.
The mark [9] stands for this setting: H69AR cells + 2 uM doxorubicin, measured here: viability with 2 uM doxorubicin, stronger effect = lower value.
[10] abbreviates: H69AR cells, compound alone cytotoxicity.

Calls of active or inactive are those of the source. Cut-off read from the data, not from the text of the source, unless noted: active = inhibition above about 30%; inactive = the rest.

Chain of Receptor tyrosine-protein kinase erbB-2 (Homo sapiens) (P04626 whole entry, looked up): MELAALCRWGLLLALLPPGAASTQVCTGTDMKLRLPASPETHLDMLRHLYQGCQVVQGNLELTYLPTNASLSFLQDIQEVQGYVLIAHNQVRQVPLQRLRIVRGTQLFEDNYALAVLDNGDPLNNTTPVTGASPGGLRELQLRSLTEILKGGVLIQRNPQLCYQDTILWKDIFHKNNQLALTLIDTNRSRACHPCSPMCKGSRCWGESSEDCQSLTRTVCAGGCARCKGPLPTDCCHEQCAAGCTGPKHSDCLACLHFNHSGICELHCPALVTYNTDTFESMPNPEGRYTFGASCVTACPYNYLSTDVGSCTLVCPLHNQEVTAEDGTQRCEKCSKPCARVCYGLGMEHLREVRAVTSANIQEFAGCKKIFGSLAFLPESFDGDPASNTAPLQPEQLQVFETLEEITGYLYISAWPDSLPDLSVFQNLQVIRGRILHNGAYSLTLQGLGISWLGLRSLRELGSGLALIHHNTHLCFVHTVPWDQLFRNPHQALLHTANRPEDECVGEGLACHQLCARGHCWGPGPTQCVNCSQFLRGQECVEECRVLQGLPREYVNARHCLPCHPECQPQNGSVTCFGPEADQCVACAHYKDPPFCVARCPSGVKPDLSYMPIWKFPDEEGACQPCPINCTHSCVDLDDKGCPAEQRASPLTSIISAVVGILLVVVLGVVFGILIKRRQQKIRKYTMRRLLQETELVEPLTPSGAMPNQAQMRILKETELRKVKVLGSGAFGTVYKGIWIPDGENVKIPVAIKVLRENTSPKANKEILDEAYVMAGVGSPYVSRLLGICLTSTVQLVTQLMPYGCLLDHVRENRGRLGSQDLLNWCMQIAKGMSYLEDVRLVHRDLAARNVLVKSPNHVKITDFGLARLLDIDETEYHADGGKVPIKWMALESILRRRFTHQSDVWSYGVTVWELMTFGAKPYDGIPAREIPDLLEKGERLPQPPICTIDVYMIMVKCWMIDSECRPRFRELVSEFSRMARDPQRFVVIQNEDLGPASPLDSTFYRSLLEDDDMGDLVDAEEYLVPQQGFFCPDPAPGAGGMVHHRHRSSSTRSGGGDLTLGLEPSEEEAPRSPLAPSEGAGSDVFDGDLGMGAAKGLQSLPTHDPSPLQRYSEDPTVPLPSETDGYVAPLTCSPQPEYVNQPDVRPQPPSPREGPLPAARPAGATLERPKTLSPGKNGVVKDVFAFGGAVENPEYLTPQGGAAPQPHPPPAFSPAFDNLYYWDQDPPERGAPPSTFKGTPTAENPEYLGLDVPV

As to `Cc1ccc(NC(=O)c2ccccc2O)cc1`, the viability (usually a read-out of living cells in per cent, often relative to untreated cells) in assay [1] is 93.5%; in assay [3], 93.5% (inactive); in assay [4] it was 86.9% (inactive); in assay [5], 89.2% (inactive); in assay [6] (setting [9]) it was 89.4%; in assay [6] (setting [10]) it was 89.2%. The Her2 level in assay [2] is 87.5% (inactive). Also, the differential viability (reversal) in assay [6] (H69AR cells + 2 uM doxorubicin) was -0.22% (inactive). Moreover, the inhibition (as a rule, the drop in the measured response relative to a control, in per cent) was -1.49% (inactive) in assay [7] and -2.7% (inactive) in assay [8].
Consider `COCCCNS(=O)(=O)c1ccc2c(c1)CCN2C(C)=O`, for which the viability in assay [1] was 97%; in assay [3] it was 97% (inactive); in assay [4], 102% (inactive); in assay [5] it was 87.1% (inactive); in assay [6] (setting [9]) it was 105%; in assay [6] (setting [10]) it was 87.1%. In assay [2], the Her2 level was 99% (inactive). Further, the differential viability (reversal) in assay [6] (H69AR cells + 2 uM doxorubicin) was -17.4% (inactive). Moreover, the inhibition in assay [7] was -0.13% (inactive); in assay [8] it was -0.32% (inactive).
Turning to `O=C1CC(c2cccc(Cl)c2)Cc2nc(N3CCN(c4ccccc4)CC3)ncc21` (stereo not given), the viability in assay [1] is 88%; in assay [3], 88% (inactive); in assay [4] it was 95.7% (inactive); in assay [5], 91.3% (inactive); in assay [6] (setting [9]) it was 91.3%; in assay [6] (setting [10]) it was 91.3%. In addition, the Her2 level in assay [2] is 118% (inactive). Further, the differential viability (reversal) in assay [6] (H69AR cells + 2 uM doxorubicin) was -0.02% (inactive). Also, the inhibition in assay [7] is 1.3% (inactive); in assay [8] it was 2.67% (inactive).
Consider `Cc1ccc(OC(=O)CCc2c(C)nc3ncnn3c2C)cc1`, for which the viability is 102% in assay [1]; 102% (inactive) in assay [3]; 95.9% (inactive) in assay [4]; 87.1% (inactive) in assay [5]; 81.7% in assay [6] (setting [9]); 87.1% in assay [6] (setting [10]). In addition, the Her2 level in assay [2] is 96.5% (inactive). Further, the differential viability (reversal) in assay [6] (H69AR cells + 2 uM doxorubicin) was 5.46% (inactive). The inhibition in assay [7] was 3.29% (inactive); in assay [8], -9.09% (inactive).
`CCOC(=O)N1CCN(c2c(NCCN(C)Cc3ccccc3)c(=O)c2=O)CC1`: the viability is 98% in assay [1]; 98% (inactive) in assay [3]; 84.3% (inactive) in assay [4]; 99% (inactive) in assay [5]; 92.9% in assay [6] (setting [9]); 99% in assay [6] (setting [10]). The Her2 level in assay [2] was 95% (inactive). In addition, in assay [6] (H69AR cells + 2 uM doxorubicin), the differential viability (reversal) is 6.12% (inactive). Also, the inhibition in assay [7] was 0.27% (inactive); in assay [8] it was -2.3% (inactive).
Take `Cc1csc(SCc2nc3sc4c(c3c(=O)[nH]2)CCC4)n1`: the viability in assay [1] is 116%; in assay [3] it was 116% (inactive); in assay [4], 103% (inactive); in assay [5] it was 87.8% (inactive); in assay [6] (setting [9]) it was 86%; in assay [6] (setting [10]) it was 87.8%. Further, the Her2 level in assay [2] was 122% (inactive). In addition, the differential viability (reversal) in assay [6] (H69AR cells + 2 uM doxorubicin) is 1.88% (inactive). For the same compound, the values for the inhibition in assay [7] and in assay [8] were -6.16% (inactive) and 0% (inactive), respectively.
On to `COC(=O)c1cc(Br)c(=O)n(-c2ccc(OC)cc2)c1`, for which the viability in assay [1] is 96.5%; in assay [3] it was 96.5% (inactive); in assay [4], 100% (inactive); in assay [5], 94.5% (inactive); in assay [6] (setting [9]), 86.8%; in assay [6] (setting [10]), 94.5%. Moreover, the Her2 level in assay [2] was 93.5% (inactive). For the same compound, in assay [6] (H69AR cells + 2 uM doxorubicin), the differential viability (reversal) is 7.62% (inactive). The inhibition is -2.8% (inactive) in assay [7] and 0.65% (inactive) in assay [8].
For `COc1ccc(C(=O)N2CCN(C3CCC(c4ccccc4)CC3)CC2)cc1OC` (stereo not given), the viability in assay [1] is 108%; in assay [3], 108% (inactive); in assay [4], 95.2% (inactive); in assay [5] it was 83% (inactive); in assay [6] (setting [9]), 85.6%; in assay [6] (setting [10]), 83%. Moreover, the Her2 level in assay [2] was 93% (inactive). The differential viability (reversal) in assay [6] (H69AR cells + 2 uM doxorubicin) was -2.52% (inactive). The inhibition in assay [7] is -4.16% (inactive); in assay [8] it was -3.67% (inactive).
In the case of `Cc1ccc(Cn2nnc3c(=O)[nH]c(C4CCN(C(=O)c5cccs5)CC4)nc32)cc1`, the viability in assay [1] was 90.5%; in assay [3] it was 90.5% (inactive); in assay [4], 73.4% (inactive); in assay [5], 86% (inactive); in assay [6] (setting [9]) it was 83.8%; in assay [6] (setting [10]), 86%. Also, the Her2 level in assay [2] is 84% (inactive). The differential viability (reversal) in assay [6] (H69AR cells + 2 uM doxorubicin) was 2.21% (inactive). Further, the inhibition in assay [7] is -3.73% (inactive); in assay [8] it was -1.94% (inactive).
For `O=C(COC(=O)c1ccc(S(=O)(=O)Nc2ccccc2)cc1)NCCN1C(=O)CSC1=O`, the viability in assay [1] was 107%; in assay [3] it was 107% (inactive); in assay [4], 100% (inactive); in assay [5], 95.3% (inactive); in assay [6] (setting [9]), 86%; in assay [6] (setting [10]) it was 95.3%. The Her2 level in assay [2] was 108% (inactive). For the same compound, in assay [6] (H69AR cells + 2 uM doxorubicin), the differential viability (reversal) was 9.27% (inactive). In addition, the inhibition in assay [7] is -5.07% (inactive); in assay [8], -3.93% (inactive).
Regarding `C/C(N)=C(/C#N)C(=O)COC(=O)c1cc(C)n(-c2ccc(F)cc2)c1C`, the viability in assay [1] is 91%; in assay [3], 91% (inactive); in assay [4], 49.4% (inactive); in assay [5], 98.1% (inactive); in assay [6] (setting [9]), 98.2%; in assay [6] (setting [10]), 98.1%. The Her2 level in assay [2] is 97.5% (inactive). The differential viability (reversal) in assay [6] (H69AR cells + 2 uM doxorubicin) is -0.13% (inactive). Also, the inhibition in assay [7] is -4.53% (inactive); in assay [8] it was -1.45% (inactive).
Regarding `CCOc1ccc(NC(=O)C2CC(=O)N(C(C)C)C2)cc1` (stereo not given), the viability in assay [1] was 103%; in assay [3] it was 103% (inactive); in assay [4], 114% (inactive); in assay [5], 99.7% (inactive); in assay [6] (setting [9]) it was 92.7%; in assay [6] (setting [10]) it was 99.7%. Moreover, in assay [2], the Her2 level is 82% (inactive). Moreover, the differential viability (reversal) in assay [6] (H69AR cells + 2 uM doxorubicin) was 7% (inactive). In addition, the inhibition in assay [7] was -2% (inactive); in assay [8] it was 0.49% (inactive).
As for `CCc1c(C(=O)N2CCOCC2)csc1C`, the viability in assay [1] is 120%; in assay [3] it was 120% (inactive); in assay [4], 101% (inactive); in assay [5] it was 106% (inactive); in assay [6] (setting [9]), 84.9%; in assay [6] (setting [10]), 106%. Further, the Her2 level in assay [2] was 154% (inactive). Also, the differential viability (reversal) in assay [6] (H69AR cells + 2 uM doxorubicin) is 20.8% (inactive). Moreover, the figures for the inhibition in assay [7] and in assay [8] were -3.95% (inactive) and -8.33% (inactive), respectively.
On to `COc1ccc(N(CC(=O)N2c3ccccc3CC2C)S(=O)(=O)c2c(C)noc2C)cc1` (stereo not given), for which the viability is 88.5% in assay [1]; 88.5% (inactive) in assay [3]; 70.3% (inactive) in assay [4]; 83% (inactive) in assay [5]; 99.9% in assay [6] (setting [9]); 83% in assay [6] (setting [10]). Besides, the Her2 level in assay [2] is 88.5% (inactive). Also, in assay [6] (H69AR cells + 2 uM doxorubicin), the differential viability (reversal) is -16.9% (inactive). The inhibition in assay [7] is -4.53% (inactive); in assay [8] it was 1.97% (inactive).
For `CCOC(=O)C(NC(=O)OC(C)C)(Nc1nccs1)C(F)(F)F` (stereo not given), the viability is 89.5% in assay [1]; 89.5% (inactive) in assay [3]; 103% (inactive) in assay [4]; 110% (inactive) in assay [5]; 97.6% in assay [6] (setting [9]); 110% in assay [6] (setting [10]). Also, the Her2 level in assay [2] is 96.5% (inactive). The differential viability (reversal) in assay [6] (H69AR cells + 2 uM doxorubicin) is 12% (inactive). Besides, the figures for the inhibition in assay [7] and in assay [8] were -4.29% (inactive) and 4.44% (inactive), respectively.
As to `COc1cccc(C(=O)Nc2ccc(N(C)C)cc2)c1OC`, the viability in assay [1] was 97%; in assay [3], 97% (inactive); in assay [4], 90% (inactive); in assay [5], 90.9% (inactive); in assay [6] (setting [9]), 80.5%; in assay [6] (setting [10]), 90.9%. Also, the Her2 level in assay [2] was 78.5% (inactive). Further, the differential viability (reversal) in assay [6] (H69AR cells + 2 uM doxorubicin) was 10.3% (inactive). Also, the inhibition in assay [7] was -3.68% (inactive); in assay [8], -1.27% (inactive).
